bovine MsrA act = bovine MsrA enzyme activators, primary screen, biochemical, absorbance, HTS. Methionine sulfoxide reductase A (Bos taurus). purified bovine MsrA, absorbance read-out. activation, % at 10.6 µM. hit rate 0.3% among 360,000. AID 602163, 2012; in the data active = activation above about 7.5%;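 also: 0% = vehicle and 100% = reference activator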
procasp3 activ = activators of human procaspase-3 D3A mutant, primary screen, biochemical, absorbance, PC-3 D3A mutant, single concentration; Caspase-3 (Homo sapiens), P42574; recombinant procaspase-3 D3A, Ac-DEVD-pNA absorbance 405 nm; activation, % at 8.5 µM; hit rate 0.11% among 330,000;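 active = activation above the mean of all tested compounds plus 3 SD, cut at about 21% in these data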;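 also: 0% = DMSO alone and 100% = DMSO wells spiked with extra 5 µM PC-3 D3A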
Target sequence (P42574 whole entry D9A/D28A/D175A): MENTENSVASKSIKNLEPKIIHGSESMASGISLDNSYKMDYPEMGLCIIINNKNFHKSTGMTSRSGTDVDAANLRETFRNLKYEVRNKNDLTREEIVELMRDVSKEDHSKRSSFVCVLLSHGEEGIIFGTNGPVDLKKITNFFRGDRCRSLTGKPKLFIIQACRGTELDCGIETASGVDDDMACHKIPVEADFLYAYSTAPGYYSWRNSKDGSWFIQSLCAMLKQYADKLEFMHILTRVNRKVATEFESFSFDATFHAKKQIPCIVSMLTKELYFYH
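Evaluation: percent activation relative to control range; Material: Procaspase-3 D3A mutant, all three cleavage aspartates alanine; Compound: single dose, 8.5 µM nominal compound, 0.8% DMSO; Replication: one well per compound; Signal: absorbance at 405 nm, 0 and 120 min; Schedule: 1 h preincubation plus 2 h reaction at 25 °C.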
procasp7 counter = procaspase-7 activators, primary screen, counter-screen for procaspase-3 activator project, biochemical, absorbance, HTS, human | activation, % at 8.5 µM | hit rate 0.093% among 330,000 | AID 463210, 2010 | recombinant procaspase-7, Ac-DEVD-pNA absorbance 405 nm; D23A/D198A/D206A triple mutant, cannot self-cleave; scale: DMSO 0, 5 µM enzyme 100;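 active = percent activation above the screen-wide mean plus 3 SD, cut at about 25% in these data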
Target sequence (P55210 whole entry D23A/D198A/D206A): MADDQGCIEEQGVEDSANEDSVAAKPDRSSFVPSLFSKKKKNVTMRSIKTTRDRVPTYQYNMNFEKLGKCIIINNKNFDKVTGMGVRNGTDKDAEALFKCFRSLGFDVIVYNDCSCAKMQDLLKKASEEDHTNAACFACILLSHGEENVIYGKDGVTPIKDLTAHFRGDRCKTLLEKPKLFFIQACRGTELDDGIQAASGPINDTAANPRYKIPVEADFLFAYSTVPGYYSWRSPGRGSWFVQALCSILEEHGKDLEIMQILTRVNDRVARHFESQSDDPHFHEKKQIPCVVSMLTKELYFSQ
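System: Procaspase-7 triple mutant (PC-7 D3A); measure: % activation from two-timepoint absorbance difference, scaled to controls; times: 1 h compound preincubation, 2 h substrate cleavage, 25 °C; also added: Ac-DEVD-pNA substrate, 400 µM as added; measured by: Epi-absorbance of released pNA at 405 nm, two timepoints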
MsrA inh = bovine MsrA enzyme inhibitors, primary screen, biochemical, absorbance, HTS | AID 651718, 2012 | inhibition, % at 15.5 µM | Methionine sulfoxide reductase A (Bos taurus) | purified bovine MsrA, absorbance read-out | hit rate 0.75% among 360,000; in the data active = inhibition above about 4.5%;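 also: 0% = vehicle wells with enzyme and 100% = reference inhibitor wells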
Starred values were filed as active, the others as inactive; . = no result given. Only some compounds are listed: those with a hit (about 1.2% of all), similar ones and a draw of the others.

SMILES	bovine MsrA act	procasp3 activ	procasp7 counter	MsrA inh
CN(C)c1ccc(/C=C(/NC(=O)c2ccccc2)C(=O)NCCN2CCOCC2)cc1	-4	-2	-8	4.6*
COc1ccc(/C=N/NC(N)=S)cc1	-8	6	9	2
O=C(N[C@H](C(=O)N1CCC[C@H]1C(=O)NC1CCCC1)C1CCCCC1)c1ccc(Cl)c(Cl)c1	.	.	.	0
Cc1ccc(CN2C(=O)/C(=C\c3ccc(C(=O)NCc4cccnc4)cc3)Oc3ccccc32)cc1	.	27*	25	0
BrC(=C\c1ccccc1)/C=N/Nc1ccc2nncn2n1	-5	-6	-2	4.5*
CC(Nc1cc(N2CCN(C(=O)C(C)(C)C)CC2)ccc1[N+](=O)[O-])c1ccccc1 (stereo not given)	-2	2	1	11*
O=c1c2ccccc2nc(/C=C/c2ccccc2)n1CCCO	-14	9	6	4.6*
C[C@H](CO)N1C[C@H](C)[C@@H](CN(C)S(C)(=O)=O)Oc2ccc(NC(=O)CCN3CCOCC3)cc2C1=O	-3	-2	27*	1
COC(=O)c1c(NC(=O)c2cccs2)sc2c1CCC(C)C2 (stereo not given)	8.3*	0	2	0
CCN(CC)c1ccc(C2N(C(=O)N3CCOCC3)CCN2S(=O)(=O)c2ccc(C)cc2)cc1 (stereo not given)	-12	11	4	4.6*
COc1cccc(CN(C)[C@H]2C[C@H]3c4[nH]c5ccccc5c4CCN3C[C@H]2[C@H](C)O)c1OC	.	.	.	-1
Cc1ccsc1/C=C(\CC(=O)O)c1nc2ccccc2o1	-8	10	6	4.6*
CCOC(=O)/C=C(\C)Sc1cc(O)c2ccccc2c1O	3	.	.	41*
CC1CCCN(c2nc3nonc3nc2N2CCCC(C)C2)C1 (stereo not given)	1	11	5	4.6*
CCCn1c(/C=N/Nc2nc3ccccc3[nH]2)nc2ccccc21	4	.	.	2
C[C@@H]1CN([C@@H](C)CO)C(=O)CCCn2cc(nn2)CO[C@H]1CN(C)C(=O)Nc1ccc(C(F)(F)F)cc1	.	.	.	-1
CCn1c(SCC(=O)N2CCCCC2C)nnc1-c1ccco1 (stereo not given)	3	1	1	-1
O=C(/C=C/c1ccco1)Nc1ccc2c(c1)OCCO2	-5	-2	-3	4.6*
C#Cc1cccc(Nc2nc(NCc3ccccc3)nc3ccsc23)c1	-4	.	.	13*
O=C(CCN1C(=O)/C(=C/c2cccs2)SC1=S)Nc1ccc(C(=O)O)c(O)c1	-1	-12	-10	0
COCCN1Cc2cc(C(=O)OC)c3c(c2C1=O)c1cc(OC)ccc1n3C(=O)c1ccccc1	.	.	.	2
CCN1CCN(c2nc(Nc3cccc(C)c3)nc(N)c2[N+](=O)[O-])CC1	0	-4	1	2
COc1cc(/C=C2\SC(=O)N(c3ccc(Cl)cc3)C2=O)cc([N+](=O)[O-])c1O	-5	.	.	7.1*
CCOC(=O)Nc1ccc2c(COC(=O)C(NS(=O)(=O)c3ccc(Cl)cc3)C(C)O)cc(=O)oc2c1 (stereo not given)	-3	-1	-2	4.6*
CCN(CC)CC(C)(C)C(=O)/C=C/c1ccc(/C=C/C(=O)C(C)(C)CN(CC)CC)cc1	2	.	.	12*
SMILES	bovine MsrA act	procasp3 activ	procasp7 counter	MsrA inh
COc1ccc(/C=N/NC(=O)c2ccc(NC(=O)c3cccc([N+](=O)[O-])c3)cc2)c(C(=O)O)c1OC	-14	6	6	4.6*
Cc1ccc(NS(=O)(=O)c2ccc(NC(=O)c3cccs3)cc2)cc1	8.2*	1	7	0
O=[N+]([O-])c1cc2c(ccc3occc32)o1	.	.	.	2
Cn1cccc1/C=C(/C#N)c1ccc(F)cc1	-5	-3	-4	5.6*
S=C1Cc2ccccc2N1	26*	.	.	-1
Cc1cc2nc3ccc(=[N+](C)C)cc-3sc2cc1N	19*	.	.	.
c1ccc2c(c1)nc(N1CCOCC1)c1nncn12	-1	-3	11	4.6*
Cc1ccc(-n2cccc2/C=C2/C(=N)N3C(=NC2=O)SN=C3S(C)(=O)=O)cc1Cl	-6	-13	4	1
Cc1c(/C(O)=C2\C(=O)C(=O)N(CCN(C)C)C2c2cccs2)cnn1-c1ccccc1 (stereo not given)	-7	4	-12	4.6*
CCOC(=O)C1=CCN(S(=O)(=O)c2ccc([N+](=O)[O-])cc2)C1c1ccc(C)cc1 (stereo not given)	.	.	.	0
COc1cccc(CNC(=O)[C@H]2CCCN2C(=O)[C@H]2CCCN2C(=O)c2ccccc2C(F)(F)F)c1	.	.	.	1
Cc1cc(Nc2cc(Cl)cc(Cl)c2)cc(=O)n1-c1cc(Cl)cc(Cl)c1	.	.	.	0
CCCCNC(=S)N/N=C/c1ccc(C#N)cc1	-2	-1	-5	4.7*
Cc1c(C(=O)N2CCCC2)sc(NC(=O)c2ccccc2)c1C#N	-3	-5	-7	4.6*
COc1nnc(OC)c2ccccc12	-3	4	-1	0
COc1cc2cc(C(=O)Nc3ccc4c(c3)OCCO4)[nH]c2cc1OC	-5	9	-10	4.6*
COc1ccc(/C=C2\N=C(c3ccc(C)cc3)OC2=O)cc1	0	-1	2	-1
COc1ccc([N+](=O)[O-])cc1/C=N/NC(=O)/C(=C\c1cccs1)NC(=O)c1ccccc1	-9	0	2	3
COc1ccc(-c2ccccc2C2Cc3nnccc3CN2)cc1 (stereo not given)	.	.	.	-1
COc1cc(/C=N/NC(=O)c2cccc(NC(=O)c3ccccc3)c2)ccc1O	-3	4	9	4.6*
O=C(C(=O)N1CCC(CNC(=O)c2cccs2)CC1)c1cc2ccccc2o1	.	.	.	2
CCOc1ccc(C(=O)c2nc3c(n2O)CCCC3)cc1	-12	0	-31	5.0*
COc1ccc(/C=N/NC(=O)c2nnn(-c3nonc3N)c2-c2cccs2)cc1OC	-3	-235	10	4.6*
COC(=O)C1=C(C)N(Cc2ccccc2C(F)(F)F)C(=NCc2ccc(OC)cc2)NC1c1ccccc1C(F)(F)F (stereo not given)	.	.	.	-1
COc1cccc(-c2sc3ccc(OC)cc3c2C#CC2(O)CCCCC2)c1	-5	0	-6	4.7*
Clc1ccc(-c2ccc(-c3nn4c(-c5ccco5)nnc4s3)o2)cc1	-7	-4	-16	0
N#Cc1c(-c2ccncc2)c2c([nH]c1=O)-c1ccccc1OC2	.	-8	-1	1
C#CCNc1cccc2c1S(=O)(=O)N[C@H](C)CO2	.	.	.	0

Screens from PubChem BioAssay.
